Our source for the MIC and MIC90 values is ChEMBL document CHEMBL1135427, “Osteoadsorptive bisphosphonate derivatives of fluoroquinolone antibacterials” (2002).

Test [1] is described as follows: Antibacterial activity determined as minimal inhibitory concentration (MIC) against […] OKI 60002. Type of test: functional. Put shortly: (§1)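 Agar dilution. Compounds were dissolved in 0.2% NaHCO3, or in DMSO if insoluble, and mixed into molten agar at 50 °C. After the agar set, bacterial suspension was streaked onto the surface. MIC was read after 48 h of incubation at 37 °C.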

The next test concerns Salmonella typhi. Nature of the test: Antibacterial activity determined as minimal inhibitory concentration (MIC) against Salmonella typhi OKI 10084. Type of test: functional, Salmonella enterica subsp. enterica serovar Typhi. To be noted: Salmonella enterica. The method in brief:
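Agar dilution against a laboratory strain. Compounds were dissolved in 0.2% NaHCO3, or in DMSO if insoluble, and mixed into molten agar at 50 °C. Bacterial suspension was streaked onto the solidified agar. Plates were incubated 48 h at 37 °C. MIC was taken as the lowest concentration inhibiting bacterial growth.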

The next test concerns Escherichia coli. Nature of the test: Antibacterial activity determined as minimal inhibitory concentration (MIC) against Escherichia coli OKI 35034. Type of test: functional. The method in brief:
as §1

For test [2], the system named is Helicobacter pylori. As to the kind of experiment: Antibacterial activity determined as minimal inhibitory concentration (MIC) against Helicobacter pylori HIH 27606. Format: functional. Put shortly:
as §1

Test [3] deals with Helicobacter pylori. Nature of the test: Antibacterial activity determined as minimal inhibitory concentration (MIC) against Helicobacter pylori HIH 27604. Format: functional. The method in brief: as §1
Another test has as its system Enterococcus faecalis. Nature of the test: Antibacterial activity determined as minimal inhibitory concentration (MIC) against Streptococcus faecalis OKI 80171. Type of test: functional. Put shortly:
as §1

Test [4] concerns Staphylococcus aureus. As to the kind of experiment: Antibacterial activity determined as minimal inhibitory concentration (MIC) against Staphylococcus aureus ATCC 25923. Type of test: functional. Put shortly: as §1
The test system of a further test is Pseudomonas aeruginosa. Nature of the test: Antibacterial activity determined as minimal inhibitory concentration (MIC) against Pseudomonas aeruginosa ATCC 27853. Type of test: functional. Put shortly:
as §1

Test [5] concerns Staphylococcus epidermidis. Nature of the test: Antibacterial activity determined as minimal inhibitory concentration (MIC) against Staphylococcus epidermidis ATCC 110001. Format: functional. Put shortly: as §1
Test [6] deals with Staphylococcus aureus. As to the kind of experiment: Antibacterial activity determined as minimal inhibitory concentration (MIC) against Staphylococcus aureus ATCC 12598. Format: functional. Put shortly:
as §1

Test [7] deals with Aggregatibacter actinomycetemcomitans. Nature of the test: Antibacterial activity determined as minimal inhibitory concentration (MIC) against Actinobacillus actinomycetecommitans ATCC 29527. Format: functional. The method in brief: as §1
In test [8] the test system is Staphylococcus aureus. As to the kind of experiment: Antibacterial activity determined as minimal inhibitory concentration (MIC) against Methicillin resistant Staphylococcus aureus. Type of test: functional.
Test [9] relates to Staphylococcus aureus. As to the kind of experiment: Antibacterial activity determined as minimal inhibitory concentration (MIC90) against Methicillin sensitive Staphylococcus aureus. Format: functional. Put shortly:
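Broth microdilution on clinical isolates. Compounds were serially diluted from 256 to 0.5 μg/mL. Log-phase bacteria were added (A540 = 0.15 × 10^7 cfu/mL) and incubated 18 h at 37 °C, then growth was inspected macroscopically. MIC was the lowest concentration inhibiting growth. MIC90 was calculated across multiple isolates from median MIC ±1 SD using the z statistic.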

The test system of test [10] is Staphylococcus aureus. Nature of the test: Antibacterial activity determined as minimal inhibitory concentration (MIC) against Staphylococcus aureus ATCC 12598; value ranges from 8-16. Format: functional. Put shortly:
as §1

For test [11], the system named is Staphylococcus aureus. Nature of the test: Antibacterial activity determined as minimal inhibitory concentration (MIC) against Staphylococcus aureus ATCC 25923; value ranges from 8-16. Type of test: functional. The method in brief:
as §1

Test [12] relates to Aggregatibacter actinomycetemcomitans. As to the kind of experiment: Antibacterial activity determined as minimal inhibitory concentration (MIC) against Actinobacillus actinomycetecommitans ATCC 29527; value ranges from 1-2. Format: functional. Put shortly:
as §1

≈ marks a conversion by molar mass, not a printed value. Some results are limits rather than exact numbers.

Consider `CCOP(=O)(OCC)C(N1CCN(c2cc3c(cc2F)c(=O)c(C(=O)O)cn3C2CC2)CC1)P(=O)(OCC)OCC`, for which the MIC in test [1] stood at 25 µg/mL (≈ 40.5 µM); with Salmonella typhi, 0.78 µg/mL (≈ 1.26 µM); against Escherichia coli, 0.78 µg/mL (≈ 1.26 µM); with Helicobacter pylori [2], 25 µg/mL (≈ 40.5 µM); against Helicobacter pylori [3], 25 µg/mL (≈ 40.5 µM); with Enterococcus faecalis, 50 µg/mL (≈ 81 µM). In addition, the MIC with Staphylococcus aureus [4] was 12.5 µg/mL (≈ 20.2 µM); against Pseudomonas aeruginosa, greater than 100 µg/mL; in [5], 6.25 µg/mL (≈ 10.1 µM).
With `CCOP(=O)(OCC)C(CN1CCN(c2cc3c(cc2F)c(=O)c(C(=O)O)cn3C2CC2)CC1)P(=O)(OCC)OCC`, the MIC in test [1] was less than 0.39 µg/mL; in the test on Salmonella typhi, less than 0.39 µg/mL; with Escherichia coli, less than 0.39 µg/mL; in the test with Helicobacter pylori [2], less than 0.39 µg/mL; in the test on Helicobacter pylori [3], 0.78 µg/mL (≈ 1.24 µM); with Enterococcus faecalis, 3.12 µg/mL (≈ 4.94 µM). The MIC with Staphylococcus aureus [6] was 1 µg/mL (≈ 1.58 µM); against Staphylococcus aureus [4], 3.12 µg/mL (≈ 4.94 µM); in [7], less than 0.25 µg/mL; in the test on Pseudomonas aeruginosa, 3.12 µg/mL (≈ 4.94 µM); with Staphylococcus aureus [8], greater than 8 µg/mL; in test [5], 0.78 µg/mL (≈ 1.24 µM). The compound also had an MIC90 in the test with Staphylococcus aureus [9] of 3.91 µg/mL (≈ 6.19 µM).
Regarding `O=C(O)c1cn(C2CC2)c2cc(N3CCN(CC(P(=O)(O)O)P(=O)(O)O)CC3)c(F)cc2c1=O`, the MIC is less than 0.39 µg/mL in test [1]; 0.78 µg/mL (≈ 1.5 µM) against Salmonella typhi; 0.78 µg/mL (≈ 1.5 µM) with Escherichia coli; 0.78 µg/mL (≈ 1.5 µM) against Helicobacter pylori [2]; 3.12 µg/mL (≈ 6.01 µM) against Helicobacter pylori [3]; 50 µg/mL (≈ 96.3 µM) against Enterococcus faecalis. The MIC was 16 µg/mL (≈ 30.8 µM) in the test on Staphylococcus aureus [10]; 16 µg/mL (≈ 30.8 µM) with Staphylococcus aureus [11]; 2 µg/mL (≈ 3.85 µM) in test [12]; 25 µg/mL (≈ 48.1 µM) in the test with Pseudomonas aeruginosa; greater than 8 µg/mL with Staphylococcus aureus [8]; 25 µg/mL (≈ 48.1 µM) in test [5]. Also, the MIC90 against Staphylococcus aureus [9] is 51.3 µg/mL (≈ 98.8 µM).
Regarding `O=C(O)c1cn(C2CC2)c2cc(N3CCN(C(P(=O)(O)O)P(=O)(O)O)CC3)c(F)cc2c1=O`, the MIC was 6.25 µg/mL (≈ 12.4 µM) in test [1]; 0.78 µg/mL (≈ 1.54 µM) with Salmonella typhi; less than 0.39 µg/mL in the test with Escherichia coli; 12.5 µg/mL (≈ 24.7 µM) in the test with Helicobacter pylori [2]; 12.5 µg/mL (≈ 24.7 µM) with Helicobacter pylori [3]; 100 µg/mL (≈ 198 µM) in the test on Enterococcus faecalis. Besides, the MIC against Staphylococcus aureus [4] worked out at 50 µg/mL (≈ 98.9 µM); against Pseudomonas aeruginosa, 25 µg/mL (≈ 49.5 µM); in [5], 25 µg/mL (≈ 49.5 µM).
Take `O=C(O)c1cn(C2CC2)c2cc(N3CCNCC3)c(F)cc2c1=O` [CIPROFLOXACIN]: the MIC is less than 0.39 µg/mL in test [1]; less than 0.39 µg/mL in the test with Salmonella typhi; less than 0.39 µg/mL against Escherichia coli; less than 0.39 µg/mL in the test with Helicobacter pylori [2]; 0.78 µg/mL (≈ 2.35 µM) in the test on Helicobacter pylori [3]; 3.12 µg/mL (≈ 9.42 µM) in the test on Enterococcus faecalis. The MIC against Staphylococcus aureus [6] was 2 µg/mL (≈ 6.04 µM); against Staphylococcus aureus [4], 1.56 µg/mL (≈ 4.71 µM); in test [7], 0.25 µg/mL (≈ 0.754 µM); with Pseudomonas aeruginosa, 3.12 µg/mL (≈ 9.42 µM); in the test on Staphylococcus aureus [8] it was greater than 8 µg/mL; in [5], 0.78 µg/mL (≈ 2.35 µM). In the test on Staphylococcus aureus [9], this compound registered an MIC90 of 1.65 µg/mL (≈ 4.98 µM).

What is called MIC90 is an inhibitory concentration at the 90% level, which refers to growth in some studies and to a panel of isolates in others. The low end stands for greater potency, the high end for weaker potency.
